≈ marks a conversion by molar mass, not a printed value.
test system: Mycobacterium tuberculosis variant bovis; experiment: Antimycobacterial activity against Mycobacterium bovis BCG Pasteur ATCC 35734 assessed as inhibition of bacterial growth measured after 7 days by resazurin dye based analysis; type: functional; conditions: BCG Pasteur ATCC 35734, 168 h, time 7 day
Method in brief: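 Strains grown in 7H9 broth with 0.2% glycerol, 10% OADC and 0.05% Tween-80. Inoculum was about 5 × 10^5 CFU/mL, checked by plating on 7H10/OADC agar to be 3–8 × 10^5. Read at 2 days for M. smegmatis and 7 days for M. tuberculosis H37Ra, M. bovis and M. avium. Resazurin 30 μg/mL was then added for one further day. Values are averages of at least two experiments.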

First: CN1C(=O)[C@@H]2NC(=O)[C@@H]3NC(=O)[C@@H](c4ccc(O)cc4)NC(=O)[C@H](NC(=O)C(N)c4ccc(O)cc4)Cc4c[nH]c5cc(ccc45)-c4cc3cc(c4O)Oc3ccc(cc3)C[C@H]1C(=O)N[C@@H](C(=O)O)c1ccc(O)c(c1)Oc1ccc2cc1 (stereo partly drawn)
Second: CN1C(=O)[C@@H](c2cc(Cl)c(O)c(Cl)c2)NC(=O)[C@@H]2NC(=O)[C@@H](c3cc(Cl)c(O)c(Cl)c3)NC(=O)[C@H](NC(=O)C(=O)c3cc(Cl)c(O)c(Cl)c3)Cc3c[nH]c4cc(ccc34)-c3cc2cc(c3O)Oc2ccc(cc2)C[C@H]1C(=O)N[C@@H](C(=O)O)c1ccc(O)cc1 [ISOCOMPLESTATIN]
The MIC of the first is 8-fold lower: 8 µg/mL (≈ 7.14 µM) for the first, 64 µg/mL (≈ 48.2 µM) for the second.

`NNC(=O)c1ccncc1` [ISONIAZID] gave an MIC of 0.13 µg/mL (≈ 0.948 µM).

Reference: ChEMBL document CHEMBL5331111, “Synthetic Biology Facilitates Semisynthetic Development of Type V Glycopeptide Antibiotics Targeting Vancomycin-Resistant Enterococcus” (J Med Chem, 2023)
